Measurements gathered from unrelated publications.
Protocols differ between the studies behind these lines. pIC50: −log10 of the molar value. Converted amounts (≈) assume the structure as drawn.
Organism: Staphylococcus aureus

O=C(Sc1cccccc1=O)c1cccc(C(F)(F)F)c1 — MIC80 (microbial growth, broth dilution; ATCC29213): > 100 µM
O=C(O)CN1C(=O)/C(=C/c2ccc(-c3ccc(N(c4ccccc4)c4ccccc4)cc3)c3ccccc23)SC1=S — MBC (microbial killing, broth dilution; ATCC25923): > 1000 µg/mL
NC(=O)Nc1cc(-c2cccc(F)c2)sc1C(=O)N[C@H]1CCCNC1 — MIC (microbial growth; NCTC8325): > 30 µM
CC(=O)NC[C@H]1CN(c2ccc(N3CCOCC3)c(F)c2)C(=O)O1 — MBC (microbial killing, broth dilution; NRS107): 16 µM
O=C1NC(=S)N/C1=C\c1c2ccccc2c(-c2ccc(N(c3ccccc3)c3ccccc3)cc2)c2ccccc12 — MBC (microbial killing, broth dilution; ATCC25923): > 1000 µg/mL
[H]/N=C(/N)N[C@H]1[C@H](O)[C@@H](O)[C@H](O[C@@H]2O[C@@H](C)[C@](O)(C=O)[C@H]2O[C@@H]2O[C@@H](CO)[C@H](O)[C@@H](O)[C@@H]2NC)[C@@H](N/C(N)=N\[H])[C@@H]1O — inhibition zone (microbial growth, well diffusion; NCIM5021; 250 µg/mL): 22 mm
Cn1cc(-c2ccc3nnc(Sc4ccc5ncccc5c4)n3n2)cn1 — MIC (microbial growth; NCTC8325): > 30 µM
O=C(N/N=C/c1ccc([N+](=O)[O-])o1)c1ccc(O)cc1 — MIC90 (microbial growth; ATCC700699): 15.6 µg/mL (≈ 56.8 µM)
COc1ccc2nc(-n3nc(C)c4c3-c3ccccc3C4=O)sc2c1 — inhibition zone (microbial growth, well diffusion; NCIM5021; 250 µg/mL): 12 mm
Nc1cc(C(F)(F)F)c(-c2cc(N3CCOCC3)nc(N3CCOCC3)n2)cn1 — MIC (microbial growth; NCTC8325): > 30 µM
Cc1ccc2nc(-n3nc(C(C)C)c4c3-c3ccccc3C4=O)sc2c1 — inhibition zone (microbial growth, well diffusion; NCIM5021; 1000 µg/mL): 14 mm
O=C(O)CN1C(=O)/C(=C/c2c3ccccc3c(-c3ccc(N(c4ccccc4)c4ccccc4)cc3)c3ccccc23)NC1=S — MBC (microbial killing, broth dilution; ATCC25923): > 1000 µg/mL
CC(C)c1cccc(=O)c(O)c1 — MIC80 (microbial growth, broth dilution; ATCC29213): 66.7 µM (≈ 11 µg/mL)
O=C1NC(=S)S/C1=C\c1c2ccccc2c(-c2ccc(N(c3ccccc3)c3ccccc3)cc2)c2ccccc12 — MBC (microbial killing, broth dilution; ATCC6538): > 1000 µg/mL
CC(C)Cc1nn(-c2nc3ccc(Cl)cc3s2)c2c1C(=O)c1ccccc1-2 — inhibition zone (microbial growth, well diffusion; NCIM5021; 500 µg/mL): 11 mm
C#CCCCCCCCCCCCC(O)CC(O)CO (centres unmarked) — IC50 (microbial growth, broth dilution; ATCC29213): 3.26 µg/mL
CC1(c2ccccc2O)Nn2c(nc(-c3ccc(Cl)cc3)c(C#N)c2=O)N1C(Cc1c[nH]c2ccccc12)C(=O)O (centres unmarked) — inhibition zone (microbial growth; ATCC25923; 15 µg/mL, 24 h): 35 mm
Cc1ccc(NC(=O)c2ccc(CN3CCN(C)CC3)cc2)cc1Nc1nc(-c2cccnc2)cs1 — MIC (microbial growth; NCTC8325): > 30 µM
COC(=O)/C(=C1/OC(=O)C(c2ccccc2)=C1O)c1ccccc1 — pIC50 (microbial growth; ATCC6538): 4.49
CN[C@H](CC(C)C)C(=O)N[C@H]1C(=O)N[C@@H](CC(N)=O)C(=O)N[C@H]2C(=O)N[C@H]3C(=O)N[C@H](C(=O)N[C@H](C(=O)O)c4cc(O)cc(O)c4-c4cc3ccc4O)[C@H](O)c3ccc(c(Cl)c3)Oc3cc2cc(c3O[C@@H]2O[C@H](CO)[C@@H](O)[C@H](O)[C@H]2O[C@H]2C[C@](C)(N)[C@H](O)[C@H](C)O2)Oc2ccc(cc2Cl)[C@H]1O — inhibition zone (microbial growth, disc diffusion; ATCC29213; 125 µg/disc, 24 h): 20 mm
Cc1nn(-c2nc3ccccc3s2)c2c1C(=O)c1ccccc1-2 — inhibition zone (microbial growth, well diffusion; NCIM5021; 250 µg/mL): 10 mm
C#CCCCCCCCCC=CCC(O)CC(O)CO (centres unmarked) — IC50 (microbial growth, broth dilution; ATCC33591 MRSA; drug-resistant strain): > 200 µg/mL
O=C(Nc1cccc(C(F)(F)F)c1)Nc1ccc2c(c1)OC(F)(F)O2 — MIC (microbial growth; NCTC8325; 24 h): 0.7 µM (≈ 0.252 µg/mL)
O=c1cccccc1SSc1cccccc1=O — MIC80 (microbial growth, broth dilution; ATCC29213): > 100 µM
O=C1NC(=S)S/C1=C\c1ccc(-c2ccc(N(c3ccccc3)c3ccccc3)cc2)cc1 — MBC (microbial killing, broth dilution; ATCC25923): 1000 µg/mL
O=C(N[C@H](CO)[C@H](O)c1ccc([N+](=O)[O-])cc1)C(Cl)Cl — MIC90 (microbial growth; ATCC700699): 62.5 µg/mL (≈ 193 µM)
CNC(=O)c1cc(Oc2ccc(N(C)C(=O)Nc3ccc(Cl)c(C(F)(F)F)c3)cc2)ccn1 — MIC (microbial growth; NCTC8325; 24 h): > 100 µM
Cc1ccc2nc(-n3nc(C)c4c3-c3ccccc3C4=O)sc2c1 — inhibition zone (microbial growth, well diffusion; NCIM5021; 125 µg/mL): 11 mm
CNC(=O)c1cc(Oc2ccc(NC(=O)Nc3ccc(Cl)c(C)c3)cc2)ccn1 — MIC (microbial growth; NCTC8325): > 100 µM
CC(C)Cc1nn(-c2nc3ccc(Br)cc3s2)c2c1C(=O)c1ccccc1-2 — inhibition zone (microbial growth, well diffusion; NCIM5021; 250 µg/mL): 11 mm
O=C1NC(=S)S/C1=C\c1ccc(-c2ccc(N(c3ccccc3)c3ccccc3)cc2)c2ccccc12 — MBC (microbial killing, broth dilution; ATCC6538): > 1000 µg/mL
CC1(C)S[C@@H]2[C@H](NC(=O)[C@H](N)c3ccccc3)C(=O)N2[C@H]1C(=O)O — inhibition (microbial growth, agar dilution; ATCC29213; 26.93 µM): 100%
CC(=O)Oc1cccc2c1[nH]c1c(C3=C[C@@]4(O)CC/C=C\CCCCN5CC[C@@H]3[C@]3(C[C@@H]6/C=C\CCCCN6[C@H]34)C5)nccc12 — IC50 (microbial growth; MRSA; drug-resistant strain): 0.45 µg/mL
CCCCCCCCCCCCCC(O)CC(O)CO (centres unmarked) — IC50 (microbial growth, broth dilution; ATCC33591 MRSA; drug-resistant strain): 8.26 µg/mL
O=C(O)CN1C(=O)/C(=C/c2ccc(-c3ccc(N(c4ccccc4)c4ccccc4)cc3)cc2)SC1=S — MBC (microbial killing, broth dilution; ATCC43300): 7.8 µg/mL
CC[C@H](C)[C@H](NC(=O)OCC1c2ccccc2-c2ccccc21)C(=O)Sc1cccccc1=O — MIC80 (microbial growth, broth dilution; ATCC29213): > 100 µM
CC(C)c1nn(-c2nc3ccc(Cl)cc3s2)c2c1C(=O)c1ccccc1-2 — inhibition zone (microbial growth, well diffusion; NCIM5021; 1000 µg/mL): 12 mm
C#Cc1cccc(Nc2ncnc3cc(OCCOC)c(OCCOC)cc23)c1 — MIC (microbial growth; NCTC8325): > 30 µM
